ChEMBL document CHEMBL5058577, “EUbOPEN Chemogenomics Library 2 (Multiplex)” (2022)

Tested on: U2OS
Experiment: Multiplex assay against U2OS
Assay type: toxicity, cell-based
Settings: human
Procedure, shortened: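 With compound added, live cells were imaged on a CQ1 microscope at 37°C and 5% CO2; staining with Hoechst33342, BioTracker Green Microtubule Cytoskeleton Dye, MitoTracker Red and Annexin V Alexa Fluor 680 had been done at seeding. The CellPathfinder machine-learning gating scheme split cells into Hoechst high-intensity objects or normal cells, normal cells into healthy, pyknosed or fragmented nuclei, and pyknosed cells into mitotic or apoptotic. The tubulin, mitochondrial-mass and membrane-permeability phenotypes are per cents of healthy-nucleus cells.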

[1] = 12 h, 1 µM, compound concentration 1 uM, replicate 1
[2] = 12 h, 1 µM, compound concentration 1 uM, replicate 2
[3] = 12 h, 10 µM, compound concentration 10 uM, replicate 1
[4] = 12 h, 10 µM, compound concentration 10 uM, replicate 2
[5] = 24 h, 1 µM, compound concentration 1 uM, replicate 1
[6] = 24 h, 1 µM, compound concentration 1 uM, replicate 2
[7] = 24 h, 10 µM, compound concentration 10 uM, replicate 1
[8] = 24 h, 10 µM, compound concentration 10 uM, replicate 2
[9] = 48 h, 1 µM, compound concentration 1 uM, replicate 1
[10] = 48 h, 1 µM, compound concentration 1 uM, replicate 2
[11] = 48 h, 10 µM, compound concentration 10 uM, replicate 1
[12] = 48 h, 10 µM, compound concentration 10 uM, replicate 2

## Cc1sc2c(c1C)C(c1ccc(Cl)cc1)=N[C@@H](CC(=O)NCCCCCCCCNC(=O)COc1cccc3c1C(=O)N(C1CCC(=O)NC1=O)C3=O)c1nnc(C)n1-2 (stereo partly specified)
[1]
  Population Apoptotic (%): 93%
  Population Fragmented Nuclei (%): 43%
  Population Healthy Nuclei (%): 49%
  Population Hoechst High Intensity Objects (%): 11%
  Population Membrane Permeable-Phenotype (%): 9%
  Population Mitochondria Different-Phenotype (%): 4%
  Population Mitotic Cells (%): 6%
  Population Normal (%): 88%
  Population Pyknosed Nuclei (%): 6%
  Population Tubulin-Different-Phenotype (%): 5%
  Total Cell Count: 269
[2]
  Population Apoptotic (%): 87%
  Population Fragmented Nuclei (%): 13%
  Population Healthy Nuclei (%): 80%
  Population Hoechst High Intensity Objects (%): 0%
  Population Membrane Permeable-Phenotype (%): 5%
  Population Mitochondria Different-Phenotype (%): 1%
  Population Mitotic Cells (%): 12%
  Population Normal (%): 99%
  Population Pyknosed Nuclei (%): 5%
  Population Tubulin-Different-Phenotype (%): 3%
  Total Cell Count: 136
[3]
  Population Apoptotic (%): 86%
  Population Fragmented Nuclei (%): 31%
  Population Healthy Nuclei (%): 55%
  Population Hoechst High Intensity Objects (%): 5%
  Population Membrane Permeable-Phenotype (%): 2%
  Population Mitochondria Different-Phenotype (%): 4%
  Population Mitotic Cells (%): 13%
  Population Normal (%): 94%
  Population Pyknosed Nuclei (%): 13%
  Population Tubulin-Different-Phenotype (%): 0%
  Total Cell Count: 233
[4]
  Population Apoptotic (%): 100%
  Population Fragmented Nuclei (%): 19%
  Population Healthy Nuclei (%): 75%
  Population Hoechst High Intensity Objects (%): 0%
  Population Membrane Permeable-Phenotype (%): 17%
  Population Mitochondria Different-Phenotype (%): 12%
  Population Mitotic Cells (%): 0%
  Population Normal (%): 99%
  Population Pyknosed Nuclei (%): 4%
  Population Tubulin-Different-Phenotype (%): 12%
  Total Cell Count: 117
[5]
  Population Apoptotic (%): 100%
  Population Fragmented Nuclei (%): 42%
  Population Healthy Nuclei (%): 51%
  Population Hoechst High Intensity Objects (%): 11%
  Population Membrane Permeable-Phenotype (%): 8%
  Population Mitochondria Different-Phenotype (%): 3%
  Population Mitotic Cells (%): 0%
  Population Normal (%): 88%
  Population Pyknosed Nuclei (%): 6%
  Population Tubulin-Different-Phenotype (%): 5%
  Total Cell Count: 297
[6]
  Population Apoptotic (%): 92%
  Population Fragmented Nuclei (%): 12%
  Population Healthy Nuclei (%): 80%
  Population Hoechst High Intensity Objects (%): 2%
  Population Membrane Permeable-Phenotype (%): 5%
  Population Mitochondria Different-Phenotype (%): 2%
  Population Mitotic Cells (%): 7%
  Population Normal (%): 97%
  Population Pyknosed Nuclei (%): 7%
  Population Tubulin-Different-Phenotype (%): 4%
  Total Cell Count: 174
[7]
  Population Apoptotic (%): 100%
  Population Fragmented Nuclei (%): 34%
  Population Healthy Nuclei (%): 53%
  Population Hoechst High Intensity Objects (%): 8%
  Population Membrane Permeable-Phenotype (%): 4%
  Population Mitochondria Different-Phenotype (%): 5%
  Population Mitotic Cells (%): 0%
  Population Normal (%): 91%
  Population Pyknosed Nuclei (%): 12%
  Population Tubulin-Different-Phenotype (%): 2%
  Total Cell Count: 245
[8]
  Population Fragmented Nuclei (%): 27%
  Population Healthy Nuclei (%): 65%
  Population Hoechst High Intensity Objects (%): 0%
  Population Membrane Permeable-Phenotype (%): 21%
  Population Mitochondria Different-Phenotype (%): 9%
  Population Normal (%): 99%
  Population Pyknosed Nuclei (%): 7%
  Population Tubulin-Different-Phenotype (%): 14%
  Total Cell Count: 130
[9]
  Population Apoptotic (%): 91%
  Population Fragmented Nuclei (%): 35%
  Population Healthy Nuclei (%): 53%
  Population Hoechst High Intensity Objects (%): 10%
  Population Membrane Permeable-Phenotype (%): 6%
  Population Mitochondria Different-Phenotype (%): 1%
  Population Mitotic Cells (%): 8%
  Population Normal (%): 89%
  Population Pyknosed Nuclei (%): 10%
  Population Tubulin-Different-Phenotype (%): 2%
  Total Cell Count: 353
[10]
  Population Apoptotic (%): 90%
  Population Fragmented Nuclei (%): 12%
  Population Healthy Nuclei (%): 79%
  Population Hoechst High Intensity Objects (%): 1%
  Population Membrane Permeable-Phenotype (%): 4%
  Population Mitotic Cells (%): 9%
  Population Normal (%): 98%
  Population Pyknosed Nuclei (%): 7%
  Population Tubulin-Different-Phenotype (%): 1%
  Total Cell Count: 270
[11]
  Population Apoptotic (%): 100%
  Population Fragmented Nuclei (%): 36%
  Population Healthy Nuclei (%): 51%
  Population Hoechst High Intensity Objects (%): 7%
  Population Membrane Permeable-Phenotype (%): 9%
  Population Mitochondria Different-Phenotype (%): 4%
  Population Mitotic Cells (%): 0%
  Population Normal (%): 92%
  Population Pyknosed Nuclei (%): 12%
  Population Tubulin-Different-Phenotype (%): 4%
  Total Cell Count: 289
[12]
  Population Fragmented Nuclei (%): 25%
  Population Healthy Nuclei (%): 70%
  Population Hoechst High Intensity Objects (%): 2%
  Population Membrane Permeable-Phenotype (%): 10%
  Population Normal (%): 97%
  Population Pyknosed Nuclei (%): 4%
  Population Tubulin-Different-Phenotype (%): 7%
  Total Cell Count: 179
